Measurements reported in ChEMBL document CHEMBL4033721, “Design, synthesis and evaluation of indole-2-carboxamides with pan anti-mycobacterial activity” (Bioorg Med Chem, 2017).
Values after ≈ are worked out from the molar mass of the structure shown.

Experiments:
[1] = tested on: Mycobacteroides abscessus; experiment: Antimycobacterial activity against Mycobacterium abscessus ATCC 19977 after 8 days by resazurin microtiter based colorimetric assay; type: functional; conditions: ATCC 19977, 192 h
In short: (§1)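 Resazurin microtiter plate MIC, read by visual scan for growth, in Mueller Hinton II broth. Strains include clinical isolates of M. abscessus complex, M. chelonae, M. avium, M. intracellulare, M. xenopi, P. aeruginosa PAO-1 and S. aureus ATCC 25923.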

[2] = tested on: Mycobacteroides abscessus; experiment: Antimycobacterial activity against Mycobacterium abscessus isolate DCI 21 after 8 days by resazurin microtiter based colorimetric assay; type: functional; conditions: isolate DCI 21, 192 h; in short: as §1
[3] = Antimycobacterial activity against Mycobacterium massiliense isolate CIP108297 after 8 days by resazurin microtiter based colorimetric assay; type: functional, Mycobacterium abscessus subsp. massiliense; conditions: Mycobacteroides abscessus, isolate CIP108297, 192 h; in short: as §1
[4] = Antimycobacterial activity against Mycobacterium massiliense isolate CRM0019 after 8 days by resazurin microtiter based colorimetric assay; type: functional, Mycobacterium abscessus subsp. massiliense; conditions: Mycobacteroides abscessus, isolate CRM0019, 192 h; in short: as §1
[5] = Antimycobacterial activity against Mycobacterium bolletii ATCC 14472 after 8 days by resazurin microtiter based colorimetric assay; type: functional; conditions: Mycobacteroides abscessus, ATCC 14472, 192 h; in short: as §1
Mycobacteroides chelonae = experiment: Antimycobacterial activity against Mycobacterium chelonae ATCC 35752 after 8 days by resazurin microtiter based colorimetric assay; type: functional; conditions: ATCC 35752, 192 h; in short: as §1
[6] = tested on: Mycobacterium tuberculosis; experiment: Antimycobacterial activity against Mycobacterium tuberculosis H37Rv MC2-6206 after 8 days by resazurin microtiter based colorimetric assay; type: functional; conditions: H37Rv MC2-6206, 192 h
In short: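 MIC was measured by resazurin microtiter colorimetric assay with visual growth scoring. Medium was 7H9-ADC–0.05% tyloxapol with 0.2% casaminoacids, 48 µg/ml pantothenate and 50 µg/ml L-leucine.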

[7] = tested on: Mycolicibacterium smegmatis; experiment: Antimycobacterial activity against Mycobacterium smegmatis isolate MC2 155 after 8 days by resazurin microtiter based colorimetric assay; type: functional; conditions: str. MC2 155, 192 h
[8] = tested on: Mycobacterium avium-intracellulare; experiment: Antimycobacterial activity against Mycobacterium avium-intracellulare isolate 1956 after 8 days by resazurin microtiter based colorimetric assay; type: functional; conditions: isolate 1956, 192 h; in short: as §1
Mycobacterium xenopi = experiment: Antimycobacterial activity against wild type Mycobacterium xenopi isolate 4042 after 8 days by resazurin microtiter based colorimetric assay; type: functional; conditions: isolate 4042, 192 h; in short: as §1
Pseudomonas aeruginosa = experiment: Antibacterial activity against Pseudomonas aeruginosa PAO1 after 8 days by resazurin microtiter based colorimetric assay; type: functional; conditions: PAO1, 192 h; in short: as §1
Staphylococcus aureus = experiment: Antibacterial activity against Staphylococcus aureus ATCC 25923 after 8 days by resazurin microtiter based colorimetric assay; type: functional; conditions: ATCC 25923, 192 h; in short: as §1
[9] = tested on: Mycobacteroides abscessus; experiment: Bactericidal activity against Mycobacterium abscessus after 8 days by resazurin microtiter based colorimetric assay; type: functional
In short: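 MBC90 found by subculturing from the MIC wells onto 7H11 agar. Value is the lowest concentration cutting CFU by 90% versus the inoculum.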

[10] = Cytotoxicity against human THP1 cells assessed as reduction in cell viability after 3 days by CellTiter-Glo based luminescence assay; conditions: THP-1 cells, read-out: TD50
In short: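 THP-1 cells in complete RPMI, made macrophage-like with 80 nM PMA overnight at 37°C, 5% CO2, then seeded and cultured 24 h. Cells got 10-point DMSO serial dilutions (top 50 µM, final DMSO 0.5%) for 3 days, with staurosporine as control. Viability read by CellTiter-Glo luminescence. IC50 (50% viability) came from a Levenberg–Marquardt curve fit.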

[11] = Selectivity index, ratio of TD50 for human THP1 cells to MIC for Mycobacterium abscessus isolate DCI 21; type: toxicity; conditions: THP-1 cells, read-out: Selectivity Index
In short: (§2)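 Ratio of THP-1 cytotoxicity to resazurin-assay MIC. Cytotoxicity: THP-1 cells were differentiated with 80 nM PMA overnight, plated for 24 h, then given 10-point DMSO dilutions (top 50 μM, 0.5% final DMSO) for 3 days at 37°C, 5% CO₂. ATP luminescence was read, with a staurosporine control. IC₅₀ = concentration giving 50% viability, from a Levenberg–Marquardt curve fit.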

[12] = Selectivity index, ratio of TD50 for human THP1 cells to MIC for Mycobacterium massiliense isolate CRM0019; type: toxicity; conditions: THP-1 cells, read-out: Selectivity Index; in short: as §2
[13] = Selectivity index, ratio of TD50 for human THP1 cells to MIC for Mycobacterium bolletii ATCC 14472; type: toxicity; conditions: THP-1 cells, read-out: Selectivity Index; in short: as §2
[14] = Selectivity index, ratio of TD50 for human THP1 cells to MIC for Mycobacterium chelonae ATCC 35752; type: toxicity; conditions: THP-1 cells, read-out: Selectivity Index; in short: as §2
[15] = Selectivity index, ratio of TD50 for human THP1 cells to MIC for Mycobacterium tuberculosis H37Rv MC2-6206; type: toxicity; conditions: THP-1 cells, read-out: Selectivity Index; in short: as §2
[16] = tested on: Mycobacterium abscessus subsp. massiliense; experiment: Inhibition of MmpL3 in Mycobacterium massiliense isolate 1513 assessed as reduction in trehalose monomycolate by measuring decrease in mycolic acid transfer to cell envelope after 16 hrs using [1,2-14C]acetate labeled compounds by TLC analysis
In short: (§3)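 Lipids were run on TLC in CHCl3:CH3OH:H2O 20:4:0.5. Cell wall-bound MAMEs were run in n-hexane:ethyl acetate 95:5, developed three times. Phosphorimaging read-out gave TMM/TDM ratios and MAME radioactivity relative to untreated control.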

[17] = tested on: Mycobacterium abscessus subsp. massiliense; experiment: Inhibition of MmpL3 in Mycobacterium massiliense isolate 1513 assessed as reduction in arabinogalactan after 16 hrs using [1,2-14C]acetate labeled compounds by TLC analysis; in short: as §3
[18] = tested on: Mycobacterium abscessus subsp. massiliense; experiment: Inhibition of MmpL3 in Mycobacterium massiliense isolate 1513 assessed as reduction in trehalose dimycolate after 16 hrs using [1,2-14C]acetate labeled compounds by TLC analysis; in short: as §3
Mycobacterium avium = experiment: Antimycobacterial activity against Mycobacterium avium isolate 104 after 8 days by resazurin microtiter based colorimetric assay; type: functional; conditions: isolate 104, 192 h
In short: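 M. avium 104 MICs were read by resazurin microtiter colorimetric assay in 96-well plates, with growth scored visually, in Mueller Hinton II medium.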

Row | SMILES | MIC [1] [µg/mL] | MIC [2] [µg/mL] | MIC [3] [µg/mL] | MIC [4] [µg/mL] | MIC [5] [µg/mL] | MIC (Mycobacteroides chelonae) [µg/mL] | MIC [6] [µg/mL] | MIC [7] [µg/mL] | MIC [8] [µg/mL] | MIC (Mycobacterium xenopi) [µg/mL] | MIC (Pseudomonas aeruginosa) [µg/mL] | MIC (Staphylococcus aureus) [µg/mL] | MBC90 [9] [µg/mL] | CC50 at 72 h [10] [µg/mL] | selectivity ratio [11] | selectivity ratio [12] | selectivity ratio [13] | selectivity ratio [14] | selectivity ratio [15] | MIC (Mycobacterium avium) [µg/mL] | other results
1 | Cc1cc(C)c2cc(C(=O)NC3CCCCCCC3)[nH]c2c1 | 0.063 (≈ 0.211 µM) | 0.0078 (≈ 0.0261 µM) | 0.031 (≈ 0.104 µM) | 0.0078 (≈ 0.0261 µM) | 0.0039 (≈ 0.0131 µM) | 0.063 (≈ 0.211 µM) | 0.0195 (≈ 0.0653 µM) | 0.313 to 0.625 (≈ 1.05 to 2.09 µM) | 1 (≈ 3.35 µM) | 0.25 (≈ 0.838 µM) | > 160 | > 160 | 0.015 (≈ 0.0503 µM) | > 14.9 | > 1910 | > 1910 | > 3820 | > 236 | > 764 | – | inhibition [16]: Dose-dependent effect; inhibition [17]: Dose-dependent effect; inhibition [18]: Dose-dependent effect
2 | O=C(NC12CC3CC(CC(C3)C1)C2)c1cc2ccccc2[nH]1 | 0.25 (≈ 0.849 µM) | 0.25 (≈ 0.849 µM) | 0.5 (≈ 1.7 µM) | 0.25 (≈ 0.849 µM) | 0.25 (≈ 0.849 µM) | 0.25 (≈ 0.849 µM) | 0.2 (≈ 0.679 µM) | 1.56 (≈ 5.3 µM) | 8 (≈ 27.2 µM) | 0.5 to 1 (≈ 1.7 to 3.4 µM) | > 160 | > 160 | – | > 14.7 | > 58 | > 58 | > 58 | > 58 | > 73 | 8 (≈ 27.2 µM) | inhibition [16]: Dose-dependent effect; inhibition [17]: Dose-dependent effect; inhibition [18]: Dose-dependent effect
3 | Cc1cc(C)c2cc(C(=O)N[C@@H]3C[C@@H]4C[C@H]([C@H]3C)C4(C)C)[nH]c2c1 | 0.125 (≈ 0.385 µM) | 0.125 (≈ 0.385 µM) | 0.125 (≈ 0.385 µM) | 0.125 (≈ 0.385 µM) | 0.125 (≈ 0.385 µM) | 0.125 (≈ 0.385 µM) | 0.0195 (≈ 0.0601 µM) | 1.25 to 2.5 (≈ 3.85 to 7.7 µM) | 2 (≈ 6.16 µM) | 0.25 to 1 (≈ 0.77 to 3.08 µM) | > 160 | > 160 | – | > 16.2 | > 130 | > 130 | > 130 | > 130 | > 830 | 2 (≈ 6.16 µM) | inhibition [16]: Dose-dependent effect; inhibition [17]: Dose-dependent effect; inhibition [18]: Dose-dependent effect
4 | Cc1cc(C)c2cc(C(=O)NC34CC5CC(CC(C5)C3)C4)[nH]c2c1 | > 32 | 32 (≈ 99.2 µM) | > 32 | > 32 | > 32 | > 32 | 0.0195 (≈ 0.0605 µM) | 1.25 to 2.5 (≈ 3.88 to 7.75 µM) | > 32 | > 32 | – | – | – | – | – | – | – | – | – | > 32 | –
5 | Cc1cc(C)c2cc(C(=O)NC3CCCCC3)[nH]c2c1 | 0.5 (≈ 1.85 µM) | 0.25 (≈ 0.925 µM) | 0.25 (≈ 0.925 µM) | 0.25 (≈ 0.925 µM) | 0.25 (≈ 0.925 µM) | 0.25 (≈ 0.925 µM) | 0.625 (≈ 2.31 µM) | 2.5 (≈ 9.25 µM) | > 32 | 1 to 2 (≈ 3.7 to 7.4 µM) | – | – | – | – | – | – | – | – | – | > 32 | –
6 | Cc1cc(C)c2cc(C(=O)NC3CCC(C)CC3)[nH]c2c1 (mixture of isomers) | ≤ 0.06 | ≤ 0.06 | ≤ 0.06 | ≤ 0.06 | ≤ 0.06 | ≤ 0.06 | 0.31 | > 20 | > 32 | 0.5 to 1 | > 160 | > 160 | 0.03 | – | – | – | – | – | – | > 32 | –
7 | Cc1cc(C)c2cc(C(=O)NC3CCCCCC3)[nH]c2c1 | ≤ 0.06 | ≤ 0.06 | ≤ 0.06 | ≤ 0.06 | ≤ 0.06 | ≤ 0.06 | 0.08 (≈ 0.281 µM) | 0.625 (≈ 2.2 µM) | 4 (≈ 14.1 µM) | 0.06 to 0.12 (≈ 0.211 to 0.422 µM) | > 160 | > 160 | 0.015 (≈ 0.0527 µM) | – | – | – | – | – | – | 2 (≈ 7.03 µM) | –
8 | Cc1cc(C)c2cc(C(=O)N[C@H]3CC[C@H](C)CC3)[nH]c2c1 | ≤ 0.06 | ≤ 0.06 | ≤ 0.06 | ≤ 0.06 | ≤ 0.06 | ≤ 0.06 | 0.31 (≈ 1.09 µM) | > 20 | > 32 | 0.25 to 1 (≈ 0.879 to 3.52 µM) | – | – | – | – | – | – | – | – | – | > 32 | –
9 | Cc1cc(C)c2cc(C(=O)NC(C)C34CC5CC(CC(C5)C3)C4)[nH]c2c1 (stereo not drawn) | 16 (≈ 45.6 µM) | > 32 | 8 (≈ 22.8 µM) | 8 (≈ 22.8 µM) | 16 (≈ 45.6 µM) | 16 (≈ 45.6 µM) | 0.31 (≈ 0.884 µM) | > 20 | > 32 | > 32 | – | – | – | – | – | – | – | – | – | > 32 | –
